Data published in ChEMBL document CHEMBL1157580, “Interaction of (benzylidene-hydrazono)-1,4-dihydropyridines with beta-amyloid, acetylcholine, and butyrylcholine esterases” (Bioorg Med Chem, 2010).
Activity calls are given as the source filed them. The calls are words filed in the database; no cut-off is given here.

Columns and labels:
Cholinesterase = Cholinesterase (Equus caballus, UniProt P81908); test: Inhibition of horse serum BuChE by modified Ellman's method
[1] = Inhibition of fibril formation of amyloid beta (1-40) catalytic domain containing HHQKLVFFAED sequence by thioflavin T assay
[2] = Inhibition of amyloid beta (1-40) fibril formation by thioflavin T formation assay
Method in brief: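 HFIP-pretreated Aβ film taken up in DMSO as a 2 mM stock, stored at -20 °C for at most three days. Diluted to 100 µM final peptide in 25 mM NaH2PO4, 120 mM NaCl, 3 µM thioflavin T, 0.02% NaN3, pH 7.4. Inhibitors at 0.005–0.5 mM. Incubated at 37 °C. Fluorescence read at excitation 450 nm, emission 482 nm.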

Acetylcholinesterase = Acetylcholinesterase (Electrophorus electricus, UniProt O42275); test: Inhibition of electric eel AChE by modified Ellman's method
Method in brief: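 Ellman-based assay. IC50 is the concentration giving 50% loss of AChE activity, reported as mean ± SEM from n = 3-6 experiments.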

[3] = Induction of fibril destruction of amyloid beta (1-40) catalytic domain containing HHQKLVFFAED sequence by modified thioflavin T assay
[4] = Octanol-water partition coefficient, log P at pH 7.4 by RP-HPLC; format: physicochemical
Method in brief: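 Reversed-phase HPLC on an endcapped RP18 column (5 µm). Eluent methanol/phosphate buffer pH 7.4 (70/30) with 0.02% N,N-dimethylhexylamine, 1.0 ml flow. Analytes at 4 µg/ml in methanol, run in duplicate. Capacity factors converted to log P through a calibration against 2-phenylethanol, benzene, dimethylaniline, toluene, biphenyl and anthracene.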

[5] = Inhibition of fibril formation of amyloid beta (1-40) catalytic domain containing HHQKLVFFAED sequence at 0.5 mM by thioflavin T assay
[6] = Dissociation constant, pKa at pH 7.4; format: physicochemical
Method in brief: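 Potentiometric titration: compound dissolved in 0.15 M KCl for constant ionic strength, with 30% dioxane or 80% methanol as co-solvent modifier. pH brought to 1.8 with 0.5 M HCl, then titrated with 0.5 M KOH. Dissociation constants determined at several modifier levels and pKa obtained by extrapolation of the calibration line. Electrode calibrated by blank titrations of 0.15 M KCl.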

[7] = Partition coefficient, log P at pH 5 by shake flask method; format: physicochemical; conditions: octanol/water
Method in brief: (§1)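 Shake flask with octanol and phosphate buffer at the stated pH, each phase pre-saturated with the other overnight. Compound at 10^-5 mol/l in buffer-saturated octanol, absorbance (A0) read between 314 and 360 nm. Equal volumes shaken 4 h at 37 °C, left overnight, then centrifuged. Aqueous-layer absorbance (A1) read; log P = log((A0−A1)/A1).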

[8] = Partition coefficient, log P at pH 6 by shake flask method; format: physicochemical; conditions: octanol/water; method in brief: as §1
[9] = Partition coefficient, log P at pH 7 by shake flask method; format: physicochemical; conditions: octanol/water; method in brief: as §1
[10] = Partition coefficient, log P at pH 7.4 by shake flask method; format: physicochemical; conditions: octanol/water; method in brief: as §1

Cholinesterase, sequence (P81908 whole entry, the tested form may be a part): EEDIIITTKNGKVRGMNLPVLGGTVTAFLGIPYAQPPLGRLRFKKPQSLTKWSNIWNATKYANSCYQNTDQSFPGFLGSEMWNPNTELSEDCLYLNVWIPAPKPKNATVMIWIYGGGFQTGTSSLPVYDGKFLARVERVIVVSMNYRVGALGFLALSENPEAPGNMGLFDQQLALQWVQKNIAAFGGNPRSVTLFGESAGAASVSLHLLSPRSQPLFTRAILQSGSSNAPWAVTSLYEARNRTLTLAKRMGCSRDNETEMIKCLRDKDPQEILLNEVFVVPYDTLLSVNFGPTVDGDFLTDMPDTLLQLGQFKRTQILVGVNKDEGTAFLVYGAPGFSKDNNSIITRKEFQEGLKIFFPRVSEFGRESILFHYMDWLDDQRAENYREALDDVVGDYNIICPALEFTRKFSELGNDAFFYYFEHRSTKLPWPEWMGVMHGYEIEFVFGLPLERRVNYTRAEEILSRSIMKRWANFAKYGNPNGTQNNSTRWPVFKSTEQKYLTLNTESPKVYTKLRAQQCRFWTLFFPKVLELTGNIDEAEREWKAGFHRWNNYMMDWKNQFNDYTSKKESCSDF
Acetylcholinesterase, sequence (O42275 whole entry): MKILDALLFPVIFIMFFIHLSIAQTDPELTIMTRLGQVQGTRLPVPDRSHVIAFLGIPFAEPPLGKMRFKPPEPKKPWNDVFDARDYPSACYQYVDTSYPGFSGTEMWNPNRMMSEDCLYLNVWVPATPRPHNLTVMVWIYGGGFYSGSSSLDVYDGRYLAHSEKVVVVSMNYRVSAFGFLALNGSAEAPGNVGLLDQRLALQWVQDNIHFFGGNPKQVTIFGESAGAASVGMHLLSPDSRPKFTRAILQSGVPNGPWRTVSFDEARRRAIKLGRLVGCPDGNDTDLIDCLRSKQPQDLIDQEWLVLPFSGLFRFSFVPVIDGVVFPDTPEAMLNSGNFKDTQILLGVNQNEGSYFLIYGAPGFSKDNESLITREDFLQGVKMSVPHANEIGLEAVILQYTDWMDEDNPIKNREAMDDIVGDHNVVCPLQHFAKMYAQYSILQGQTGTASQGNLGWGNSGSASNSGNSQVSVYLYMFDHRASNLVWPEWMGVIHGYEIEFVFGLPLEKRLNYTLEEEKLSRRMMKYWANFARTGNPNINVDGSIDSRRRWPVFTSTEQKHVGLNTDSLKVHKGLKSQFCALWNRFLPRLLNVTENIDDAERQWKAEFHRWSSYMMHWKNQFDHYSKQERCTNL

Structure (SMILES) | IC50 (Cholinesterase) [µM] | inhibition [1] | inhibition [2] | IC50 (Acetylcholinesterase) [µM] | Activity [3] | logP [4] | inhibition [5] [%] | pKa [6] | IC50 [1] [µM] | IC50 [2] [µM] | logD [7] | logD [8] | logD [9] | logD [10]
Clc1cccc(Cl)c1CO/N=C/c1cc[n+](CCCc2ccccc2)cc1 | 2.78 | Active | Active | 0.18 |  |  |  |  |  |  |  |  |  | 
Cn1ccc(=N/N=C/c2c(Cl)cccc2Cl)cc1 | 11 |  |  | 739 | inactive | 3.4 | 60 |  |  |  |  |  |  | 
Clc1cccc(Cl)c1CO/N=C/C1CCN(CCCc2ccccc2)CC1 |  |  |  | 19.1 |  | 3.6 |  | 7.1 |  |  |  |  |  | 
Nc1ccc(O)cc1 [4-AMINOPHENOL] |  |  |  |  |  |  |  |  | 83 | 90 |  |  |  | 
Clc1cccc(Cl)c1CO/N=C/c1cc[n+](CCC[n+]2ccc(/C=N/OCc3c(Cl)cccc3Cl)cc2)cc1.[Br-].[Br-] | 1.83 | Active | Active | 0.34 |  | 0.65 |  |  |  |  |  |  |  | 
Clc1cccc(Cl)c1/C=N/N=c1ccn(Cc2ccccc2)cc1 | 8 |  |  | 17.4 | Dose-dependent effect | 3.5 |  |  |  |  |  |  |  | 
Clc1cccc(Cl)c1/C=N/N=c1ccn(CCc2ccccc2)cc1 | 9 | Dose-dependent effect |  | 56.7 | Dose-dependent effect | 3.9 |  |  |  |  |  |  |  | 
Clc1cccc(Cl)c1CON=C1CCN(CCCc2ccccc2)CC1 | > 100 |  |  | 12 |  | 4.3 |  | 5.7 |  |  |  |  |  | 
Clc1cccc(Cl)c1/C=N/N=c1ccn(Cc2c(Cl)cccc2Cl)cc1 |  |  | Active | 6.4 | Dose-dependent effect | 4 |  |  |  |  | 0.8 | 1.5 | 2.2 | 3.4
Clc1cccc(Cl)c1/C=N/N=c1ccn(CCCc2ccccc2)cc1 | 10 | Dose-dependent effect | Active | 5.66 | Dose-dependent effect | 3.7 |  | 8.7 |  |  | 0.7 | 0.9 | 1.3 | 3.2
